Reference: ChEMBL document CHEMBL4765317, “Novel bacterial topoisomerase inhibitors derived from isomannide” (Eur J Med Chem, 2020)
In brackets after ≈: the same amount, converted by molar mass.

Tests used:
[1] = target: Sodium-dependent dopamine transporter (Homo sapiens) (UniProt Q01959); experiment: Inhibition of recombinant human full length Dopamine transporter expressed in CHO-S cells at 100 uM in presence of [125I]-RTI-55 incubated for 180 mins by scintillation counting method relative to control; type: cell-based
Sodium-dependent dopamine transporter (Homo sapiens), sequence (Q01959 whole entry): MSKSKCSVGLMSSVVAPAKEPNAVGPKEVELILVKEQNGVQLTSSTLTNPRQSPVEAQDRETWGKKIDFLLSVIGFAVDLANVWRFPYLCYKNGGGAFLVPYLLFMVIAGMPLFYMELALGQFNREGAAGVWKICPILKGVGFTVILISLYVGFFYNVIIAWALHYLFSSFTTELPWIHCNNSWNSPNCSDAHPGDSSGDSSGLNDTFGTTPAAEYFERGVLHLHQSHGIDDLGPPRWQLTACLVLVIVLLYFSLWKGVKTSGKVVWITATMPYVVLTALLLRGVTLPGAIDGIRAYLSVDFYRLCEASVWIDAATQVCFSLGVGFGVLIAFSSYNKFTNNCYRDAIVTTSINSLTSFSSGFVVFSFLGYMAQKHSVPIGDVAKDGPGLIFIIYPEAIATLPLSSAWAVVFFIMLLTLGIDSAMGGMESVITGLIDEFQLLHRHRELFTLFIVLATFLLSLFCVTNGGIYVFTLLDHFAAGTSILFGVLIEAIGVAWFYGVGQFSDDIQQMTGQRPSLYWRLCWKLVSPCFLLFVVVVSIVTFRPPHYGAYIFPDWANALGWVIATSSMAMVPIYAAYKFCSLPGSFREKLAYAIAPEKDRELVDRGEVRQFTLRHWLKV
Outline: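 Off-target screen against a panel of 44 receptors, enzymes and transporters, run in duplicate at a single 100 µM concentration. Results are given as % inhibition. No concentration-response follow-up was done.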

[2] = target: Voltage-gated inwardly rectifying potassium channel KCNH2 (Homo sapiens, UniProt Q12809); experiment: Inhibition of human ERG
Voltage-gated inwardly rectifying potassium channel KCNH2, sequence (Q12809 whole entry): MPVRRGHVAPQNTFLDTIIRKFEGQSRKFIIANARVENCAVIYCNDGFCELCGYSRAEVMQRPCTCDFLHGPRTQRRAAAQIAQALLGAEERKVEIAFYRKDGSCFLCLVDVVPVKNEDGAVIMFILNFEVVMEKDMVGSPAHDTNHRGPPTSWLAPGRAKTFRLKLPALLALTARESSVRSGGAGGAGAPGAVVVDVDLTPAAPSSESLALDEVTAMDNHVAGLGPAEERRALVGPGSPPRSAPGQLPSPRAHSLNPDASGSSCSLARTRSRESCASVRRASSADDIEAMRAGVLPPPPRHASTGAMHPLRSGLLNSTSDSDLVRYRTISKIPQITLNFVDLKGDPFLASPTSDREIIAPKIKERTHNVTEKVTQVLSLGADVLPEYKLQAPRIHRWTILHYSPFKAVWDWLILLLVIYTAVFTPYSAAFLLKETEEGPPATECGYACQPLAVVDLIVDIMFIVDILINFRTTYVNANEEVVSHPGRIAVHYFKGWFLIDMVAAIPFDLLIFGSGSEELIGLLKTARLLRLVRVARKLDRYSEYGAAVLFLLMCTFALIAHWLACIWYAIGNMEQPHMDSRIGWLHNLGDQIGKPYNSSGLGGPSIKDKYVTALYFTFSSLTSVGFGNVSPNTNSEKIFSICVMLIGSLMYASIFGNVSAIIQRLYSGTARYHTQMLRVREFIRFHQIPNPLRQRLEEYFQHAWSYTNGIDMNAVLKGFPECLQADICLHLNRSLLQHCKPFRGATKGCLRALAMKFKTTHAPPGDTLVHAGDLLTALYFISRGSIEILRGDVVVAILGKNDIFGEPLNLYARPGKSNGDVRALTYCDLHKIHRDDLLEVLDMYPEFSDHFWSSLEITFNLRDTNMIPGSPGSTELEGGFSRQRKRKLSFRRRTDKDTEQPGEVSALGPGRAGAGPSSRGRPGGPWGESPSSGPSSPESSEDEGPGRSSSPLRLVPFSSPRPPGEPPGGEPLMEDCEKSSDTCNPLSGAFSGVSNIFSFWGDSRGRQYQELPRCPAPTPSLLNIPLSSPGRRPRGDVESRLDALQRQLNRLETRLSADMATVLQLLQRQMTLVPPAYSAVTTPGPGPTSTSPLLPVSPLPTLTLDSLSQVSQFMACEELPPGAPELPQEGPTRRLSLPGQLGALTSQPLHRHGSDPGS

Staphylococcus aureus [3] = experiment: Antibacterial activity against Staphylococcus aureus harboring DNA gyrase D83N mutant assessed as reduction in bacterial growth by CLSI based broth microdilution method; type: functional
Outline: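 MIC against an isogenic NBTI-resistant daughter strain carrying a D83N substitution in DNA gyrase, originally selected under NBTI pressure from multidrug-resistant MRSA isolate 3527. CLSI broth microdilution was used, with values in µg/mL.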

KCNQ1 = KCNQ1 (Homo sapiens, UniProt P51787); experiment: Inhibition of recombinant human KCNQ1 expressed in CHO-K1 cells at 3 uM by automated Qpatch clamp assay relative to control; type: ADME, cell-based; settings: CHO-K1 cells expressing recombinant human KCNQ1
KCNQ1, sequence (P51787 whole entry): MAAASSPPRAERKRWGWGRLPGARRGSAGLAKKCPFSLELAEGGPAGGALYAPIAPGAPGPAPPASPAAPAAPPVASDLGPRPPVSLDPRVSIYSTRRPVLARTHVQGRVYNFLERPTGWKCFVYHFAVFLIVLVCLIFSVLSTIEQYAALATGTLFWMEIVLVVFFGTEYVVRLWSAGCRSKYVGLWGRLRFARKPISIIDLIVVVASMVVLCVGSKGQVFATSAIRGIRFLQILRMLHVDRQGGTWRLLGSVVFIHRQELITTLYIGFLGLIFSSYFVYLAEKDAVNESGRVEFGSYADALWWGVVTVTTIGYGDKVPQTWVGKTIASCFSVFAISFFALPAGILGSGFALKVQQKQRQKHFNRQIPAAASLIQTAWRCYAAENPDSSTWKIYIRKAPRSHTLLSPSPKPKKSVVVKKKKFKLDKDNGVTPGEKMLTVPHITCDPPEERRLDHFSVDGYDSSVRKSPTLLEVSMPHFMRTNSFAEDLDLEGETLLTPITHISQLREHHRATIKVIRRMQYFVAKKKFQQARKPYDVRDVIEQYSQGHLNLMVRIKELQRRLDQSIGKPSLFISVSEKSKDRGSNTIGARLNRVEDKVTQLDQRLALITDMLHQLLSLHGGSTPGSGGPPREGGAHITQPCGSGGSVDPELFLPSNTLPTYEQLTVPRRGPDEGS
Outline: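 KCNQ1/hminK current recorded in duplicate on an automated QPatch HT at 3, 30 and 100 µM, from a 30 mM DMSO stock. Records were filtered for seal quality, seal drop and current amplitude. Peak outward current was evoked by a step to 60 mV. Block is the test-compound amplitude divided by control, where control is the mean over 15 s at the end of the control period. Chromanol 293B was the positive control.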

[4] = Aqueous solubility of compound at 100 uM incubated for 90 mins by LC-MS/MS analysis; type: physicochemical; settings: buffer
Outline: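 Kinetic solubility measured in buffered aqueous solution at pH 7.4.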

[5] = Metabolic stability in human liver microsomes assessed as half life at 10 uM incubated for 5 mins followed by NADPH addition and measured upto 60 mins by LC-MS analysis; type: ADME, Microsome; settings: time 65 min
CYP3A4 [6] = target: T1, CYP3A4 (Homo sapiens, UniProt P08684); experiment: Residual activity of human liver microsome CYP3A4 at 1 uM in presence of NADPH incubated for 10 to 30 mins by LC-MS-MS analysis; settings: human liver microsomes
T1 sequence (P08684 whole entry): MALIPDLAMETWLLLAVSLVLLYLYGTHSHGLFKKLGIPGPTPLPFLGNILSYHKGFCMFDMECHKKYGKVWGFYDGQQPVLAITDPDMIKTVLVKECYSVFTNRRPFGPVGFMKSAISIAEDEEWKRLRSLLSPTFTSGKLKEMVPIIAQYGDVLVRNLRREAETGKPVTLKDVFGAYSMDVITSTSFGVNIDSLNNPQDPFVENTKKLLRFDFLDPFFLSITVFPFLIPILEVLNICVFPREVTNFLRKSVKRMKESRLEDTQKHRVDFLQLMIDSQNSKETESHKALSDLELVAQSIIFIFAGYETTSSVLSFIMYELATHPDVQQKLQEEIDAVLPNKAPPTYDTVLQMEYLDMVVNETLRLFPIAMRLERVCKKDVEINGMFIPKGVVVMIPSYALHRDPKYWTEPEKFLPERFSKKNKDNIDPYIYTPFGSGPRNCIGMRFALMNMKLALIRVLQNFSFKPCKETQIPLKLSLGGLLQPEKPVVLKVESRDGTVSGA

CYP3A4 [7] = target: T1, CYP3A4; experiment: Residual activity of human liver microsome CYP3A4 at 0.1 uM in presence of NADPH incubated for 10 to 30 mins by LC-MS-MS analysis; settings: human liver microsomes
Staphylococcus aureus [8] = experiment: Antibacterial activity against Staphylococcus aureus USA300 assessed as reduction in bacterial growth by CLSI based broth microdilution method; type: functional
Staphylococcus aureus [9] = experiment: Antibacterial activity against Staphylococcus aureus 3527 assessed as reduction in bacterial growth by CLSI based broth microdilution method; type: functional
Outline: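 Host is a multidrug-resistant MRSA clinical isolate (formerly 1095), the parent of an isogenic D83N gyrase mutant. MIC was read by CLSI broth microdilution and reported in µg/mL.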

CYP3A4 [10] = target: T1, CYP3A4; experiment: Residual activity of human liver microsome CYP3A4 at 0.3 uM in presence of NADPH incubated for 10 to 30 mins by LC-MS-MS analysis; settings: human liver microsomes
Enterococcus faecium = experiment: Antibacterial activity against Vancomycin-resistant Enterococcus faecium LSI-3340 assessed as reduction in bacterial growth by CLSI based broth microdilution method; type: functional
[11] = Cytotoxicity against human HepaRG assessed as reduction in cell viability at 100 uM incubated for 24 hrs by Cell-Titer Glo assay; type: cell-based; settings: HepaRG cells, read-out: INH
Outline: (§1)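 ATP-based viability read-out in HepaRG cells over a five-point concentration series (0.01, 0.1, 1, 10, 100 µM). Results are given as % cytotoxicity at each concentration.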

[12] = Permeability across apical to basolateral side in human Caco2 cells at 10 uM by LC-MS/MS analysis; type: ADME, cell-based; settings: Caco-2, read-out: permeability
[13] = Cytotoxicity against human HepaRG assessed as reduction in cell viability at 0.1 uM incubated for 24 hrs by Cell-Titer Glo assay; type: cell-based; settings: HepaRG cells, read-out: INH; outline: as §1
Staphylococcus aureus [14] = experiment: Antibacterial activity against cystic fibrosis patient isolate Staphylococcus aureus assessed as reduction in bacterial growth by CLSI based broth microdilution method; type: functional
CYP1A2 = CYP1A2 (Homo sapiens, UniProt P05177); experiment: Inhibition of human liver microsome CYP1A2 at 10 uM in presence of NADPH incubated for 10 to 30 mins by LC-MS-MS analysis; type: ADME; settings: human liver microsomes, time 10-30 min
CYP1A2, sequence (P05177 whole entry): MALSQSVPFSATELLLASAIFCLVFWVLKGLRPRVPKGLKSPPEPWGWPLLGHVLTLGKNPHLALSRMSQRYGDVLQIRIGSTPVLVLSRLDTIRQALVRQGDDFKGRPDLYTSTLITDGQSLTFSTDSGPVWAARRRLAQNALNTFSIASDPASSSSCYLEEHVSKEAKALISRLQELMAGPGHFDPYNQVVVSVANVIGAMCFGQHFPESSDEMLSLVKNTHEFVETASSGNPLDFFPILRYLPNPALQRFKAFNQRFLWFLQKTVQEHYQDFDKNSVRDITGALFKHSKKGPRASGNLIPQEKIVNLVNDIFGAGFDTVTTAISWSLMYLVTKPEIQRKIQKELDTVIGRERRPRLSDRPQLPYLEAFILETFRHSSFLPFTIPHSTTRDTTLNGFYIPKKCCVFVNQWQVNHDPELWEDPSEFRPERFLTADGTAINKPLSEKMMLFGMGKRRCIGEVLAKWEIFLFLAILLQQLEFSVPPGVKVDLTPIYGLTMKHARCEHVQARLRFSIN

[15] = Cytotoxicity against human HepaRG assessed as reduction in cell viability at 1 uM incubated for 24 hrs by Cell-Titer Glo assay; type: cell-based; settings: HepaRG cells, read-out: INH; outline: as §1
[16] = Cytotoxicity against human HepaRG assessed as reduction in cell viability at 10 uM incubated for 24 hrs by Cell-Titer Glo assay; type: cell-based; settings: HepaRG cells, read-out: INH; outline: as §1
[17] = Inhibition of Staphylococcus aureus topoisomerase IV using kDNA as substrate incubated for 30 mins by gel electrophoresis analysis; settings: read-out: IC50
CYP3A4 [18] = target: T1, CYP3A4; experiment: Inhibition of human liver microsome CYP3A4 at 10 uM in presence of NADPH incubated for 10 to 30 mins by LC-MS-MS analysis; values are per cent of control; settings: human liver microsomes
CYP3A4 [19] = target: T1, CYP3A4; experiment: Residual activity of human liver microsome CYP3A4 at 3 uM in presence of NADPH incubated for 10 to 30 mins by LC-MS-MS analysis; settings: human liver microsomes

COc1ccc2ncc(F)c(CC[C@@]3(O)CO[C@@H]4[C@@H](NCc5cc6c(cn5)OCCO6)CO[C@@H]43)c2n1 gave an inhibition [1] of 96%, an IC50 [2] of 66 µM and an MIC (Staphylococcus aureus [3]) of 2 µg/mL (≈ 4.01 µM). It also gave an inhibition at 3 µM (KCNQ1) of -2.9%, a solubility at […], 100 µM [4] of 76.2 µM (≈ 38 µg/mL) and a half-life at 10 µM [5] of 6 min. For the same compound, the residual activity at 1 µM (CYP3A4 [6]) was 60.4%, the residual activity at 0.1 µM (CYP3A4 [7]) was 97% and the MIC (Staphylococcus aureus [8]) was 2 µg/mL (≈ 4.01 µM). For the same compound, the MIC (Staphylococcus aureus [9]) was 2 µg/mL (≈ 4.01 µM), the residual activity at 0.3 µM (CYP3A4 [10]) was 89.9% and the MIC (Enterococcus faecium) was 0.25 µg/mL (≈ 0.501 µM). The cytotoxicity at 24 h, 100 µM [11] was 14%, the Papp A→B at 10 µM [12] was 10.8 ×10⁻⁶ cm/s and the cytotoxicity at 24 h, 0.1 µM [13] was 4%. For the same compound, the MIC (Staphylococcus aureus [14]) was 2 µg/mL (≈ 4.01 µM), the inhibition at 10 µM (CYP1A2) was < 50% and the cytotoxicity at 24 h, 1 µM [15] was 9%. For the same compound, the cytotoxicity at 24 h, 10 µM [16] was 8%, the IC50 [17] was 7.4 µM and the residual activity at 10 µM (CYP3A4 [18]) was 49.5%. For the same compound, the residual activity at 3 µM (CYP3A4 [19]) was 60.4%.
